For data set [1], the target named is Glycogen synthase kinase-3 beta (Homo sapiens, UniProt P49841). In words: Inhibition of GSK3B isoform 2 in human HeLa cells lysate at 50 uM pre incubated for 15 mins followed by ADP acyl phosphate probe addition and measured after 10 mins by LC-MS/MS analysis relative to control. It is filed as subcellular. As to conditions: time 25.0 min.
Data set [2] is described as follows: Cmax in Sprague-Dawley rat at 2 mg/kg, po measured up to 8 hrs by LC-MS/MS analysis. It is filed as ADME, organism-based. The settings on record: in vivo. The method, boiled down:
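Sprague-Dawley rats given one intravenous dose or one oral dose of 2 mg/kg. Plasma drug concentrations were followed over time, with samples taken out to 8 hr after dosing. PK parameters (clearance, volume of distribution, half-life, oral bioavailability, Cmax) were calculated from these concentration–time data.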

Data set [3] deals with Tyrosine-protein kinase JAK1 (Homo sapiens, UniProt P23458). As to the kind of experiment: Inhibition of JAK1 domain 2 in human HeLa cells lysate at 10 uM pre incubated for 15 mins followed by ATP acyl phosphate probe addition and measured after 10 mins by LC-MS/MS analysis relative to control. It is filed as subcellular. The settings on record: time 25.0 min.
Data set [4] concerns the target Epidermal growth factor receptor (Homo sapiens, UniProt P00533). In words: Inhibition of EGFR in human HeLa cells lysate at 50 uM pre incubated for 15 mins followed by ADP acyl phosphate probe addition and measured after 10 mins by LC-MS/MS analysis relative to control. It is filed as subcellular. As to conditions: time 25.0 min.
Data set [5] addresses Non-receptor tyrosine-protein kinase TNK1 (Homo sapiens, UniProt Q13470). As to the kind of experiment: Binding affinity to TNK1 (unknown origin) assessed as dissociation constant by ATP-competition binding assay.
A short description of data set [6]: Inhibition of SRPK1/2 in human HeLa cells lysate at 2 uM pre incubated for 15 mins followed by ADP acyl phosphate probe addition and measured after 10 mins by LC-MS/MS analysis relative to control. The settings on record: 25 min, condition cancer.
The target in data set [7] is Serine/threonine-protein kinase MARK1 (Homo sapiens, UniProt Q9P0L2). As to the kind of experiment: Inhibition of MARK1 in human HeLa cells lysate pre incubated for 15 mins followed by ADP acyl phosphate probe addition and measured after 10 mins by LC-MS/MS analysis. It is filed as subcellular.
For data set [8], the target named is Phosphatidylinositol 4-phosphate 3-kinase C2 domain-containing subunit beta (Homo sapiens, UniProt O00750). In words: Inhibition of PIK3C2B in human HeLa cells lysate at 50 uM pre incubated for 15 mins followed by ATP acyl phosphate probe addition and measured after 10 mins by LC-MS/MS analysis relative to control. It is filed as subcellular. The settings on record: time 25.0 min.

Data set [9] addresses Serine/threonine-protein kinase Nek7 (Homo sapiens, UniProt Q8TDX7). In words: Inhibition of NEK7 in human HeLa cells lysate at 2 uM pre incubated for 15 mins followed by ADP acyl phosphate probe addition and measured after 10 mins by LC-MS/MS analysis relative to control. It is filed as subcellular. The settings on record: time 25.0 min.
Data set [10] deals with Ribosomal protein S6 kinase alpha-5 (Homo sapiens, UniProt O75582). As to the kind of experiment: Inhibition of MSK1 domain 1 in human HeLa cells lysate at 50 uM pre incubated for 15 mins followed by ATP acyl phosphate probe addition and measured after 10 mins by LC-MS/MS analysis relative to control. It is filed as subcellular. The settings on record: time 25.0 min.
The target of data set [11] is Dual specificity mitogen-activated protein kinase kinase 1 (Homo sapiens, UniProt Q02750). As to the kind of experiment: Inhibition of MAP2K1 in human HeLa cells lysate pre incubated for 15 mins followed by ADP acyl phosphate probe addition and measured after 10 mins by LC-MS/MS analysis. It is filed as subcellular.
For data set [12], the target named is Focal adhesion kinase 1 (Homo sapiens, UniProt Q05397). In words: Inhibition of FAK in human HeLa cells lysate at 50 uM pre incubated for 15 mins followed by ADP acyl phosphate probe addition and measured after 10 mins by LC-MS/MS analysis relative to control. It is filed as subcellular. As to conditions: time 25.0 min.
Data set [13] deals with T1, Phosphatidylinositol 5-phosphate 4-kinase type-2 gamma (Homo sapiens) (UniProt Q8TBX8).
T1 sequence (whole entry): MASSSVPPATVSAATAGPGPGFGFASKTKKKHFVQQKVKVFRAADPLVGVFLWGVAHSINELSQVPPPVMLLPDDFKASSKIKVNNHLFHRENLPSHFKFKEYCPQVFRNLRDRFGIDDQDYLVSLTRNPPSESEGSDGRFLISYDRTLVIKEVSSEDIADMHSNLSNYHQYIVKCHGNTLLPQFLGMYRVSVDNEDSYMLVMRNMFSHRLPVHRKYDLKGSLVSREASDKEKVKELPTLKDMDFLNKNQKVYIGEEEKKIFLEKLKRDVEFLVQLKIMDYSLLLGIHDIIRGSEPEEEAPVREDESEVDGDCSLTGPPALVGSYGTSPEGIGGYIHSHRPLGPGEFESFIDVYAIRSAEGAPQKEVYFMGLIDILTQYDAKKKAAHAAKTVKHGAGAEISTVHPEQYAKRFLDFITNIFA
In words: Inhibition of PIP5K2C LIP2 site in human HeLa cells lysate at 2 uM pre incubated for 15 mins followed by ATP acyl phosphate probe addition and measured after 10 mins by LC-MS/MS analysis relative to control. As to conditions: time 25.0 min. It is filed as subcellular.

Data set [14] deals with Cyclin-dependent kinase 2 (Homo sapiens, UniProt P24941). In words: Inhibition of CDK2 K1 site in human HeLa cells lysate at 10 uM pre incubated for 15 mins followed by ATP acyl phosphate probe addition and measured after 10 mins by LC-MS/MS analysis relative to control. It is filed as subcellular. As to conditions: time 25.0 min. The method, boiled down:
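KiNativ profiling in HeLa lysate (5 mg/mL total protein). Lysate incubated 15 min with inhibitor at 50, 10, 2, 0.8 or 0 μM. ATP or ADP acylphosphate probe then added (5 μM final) and reacted 10 min. Reaction stopped with urea and analysed by targeted MS, using up to four fragment ions per kinase peptide-probe conjugate. % inhibition taken against untreated lysate. Run in duplicate.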

The target of data set [15] is T2, Dual specificity mitogen-activated protein kinase kinase 7 (Homo sapiens) (UniProt O14733).
T2 sequence (whole entry): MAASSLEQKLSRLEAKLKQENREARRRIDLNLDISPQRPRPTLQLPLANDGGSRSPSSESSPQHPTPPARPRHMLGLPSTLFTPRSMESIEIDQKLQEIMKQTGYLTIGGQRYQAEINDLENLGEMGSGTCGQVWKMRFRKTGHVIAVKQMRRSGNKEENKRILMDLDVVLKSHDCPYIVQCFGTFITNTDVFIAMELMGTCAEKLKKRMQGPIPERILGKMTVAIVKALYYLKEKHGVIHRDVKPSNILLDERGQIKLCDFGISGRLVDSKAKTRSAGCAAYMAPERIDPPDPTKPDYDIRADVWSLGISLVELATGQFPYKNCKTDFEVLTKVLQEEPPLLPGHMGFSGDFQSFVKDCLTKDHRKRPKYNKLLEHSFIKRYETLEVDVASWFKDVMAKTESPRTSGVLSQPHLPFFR
In words: Inhibition of MAP2K7 in human HeLa cells lysate at 2 uM pre incubated for 15 mins followed by ADP acyl phosphate probe addition and measured after 10 mins by LC-MS/MS analysis relative to control. It is filed as subcellular. The settings on record: time 25.0 min.

Sequence of Tyrosine-protein kinase JAK1 (P23458 whole entry, the tested form may be a part): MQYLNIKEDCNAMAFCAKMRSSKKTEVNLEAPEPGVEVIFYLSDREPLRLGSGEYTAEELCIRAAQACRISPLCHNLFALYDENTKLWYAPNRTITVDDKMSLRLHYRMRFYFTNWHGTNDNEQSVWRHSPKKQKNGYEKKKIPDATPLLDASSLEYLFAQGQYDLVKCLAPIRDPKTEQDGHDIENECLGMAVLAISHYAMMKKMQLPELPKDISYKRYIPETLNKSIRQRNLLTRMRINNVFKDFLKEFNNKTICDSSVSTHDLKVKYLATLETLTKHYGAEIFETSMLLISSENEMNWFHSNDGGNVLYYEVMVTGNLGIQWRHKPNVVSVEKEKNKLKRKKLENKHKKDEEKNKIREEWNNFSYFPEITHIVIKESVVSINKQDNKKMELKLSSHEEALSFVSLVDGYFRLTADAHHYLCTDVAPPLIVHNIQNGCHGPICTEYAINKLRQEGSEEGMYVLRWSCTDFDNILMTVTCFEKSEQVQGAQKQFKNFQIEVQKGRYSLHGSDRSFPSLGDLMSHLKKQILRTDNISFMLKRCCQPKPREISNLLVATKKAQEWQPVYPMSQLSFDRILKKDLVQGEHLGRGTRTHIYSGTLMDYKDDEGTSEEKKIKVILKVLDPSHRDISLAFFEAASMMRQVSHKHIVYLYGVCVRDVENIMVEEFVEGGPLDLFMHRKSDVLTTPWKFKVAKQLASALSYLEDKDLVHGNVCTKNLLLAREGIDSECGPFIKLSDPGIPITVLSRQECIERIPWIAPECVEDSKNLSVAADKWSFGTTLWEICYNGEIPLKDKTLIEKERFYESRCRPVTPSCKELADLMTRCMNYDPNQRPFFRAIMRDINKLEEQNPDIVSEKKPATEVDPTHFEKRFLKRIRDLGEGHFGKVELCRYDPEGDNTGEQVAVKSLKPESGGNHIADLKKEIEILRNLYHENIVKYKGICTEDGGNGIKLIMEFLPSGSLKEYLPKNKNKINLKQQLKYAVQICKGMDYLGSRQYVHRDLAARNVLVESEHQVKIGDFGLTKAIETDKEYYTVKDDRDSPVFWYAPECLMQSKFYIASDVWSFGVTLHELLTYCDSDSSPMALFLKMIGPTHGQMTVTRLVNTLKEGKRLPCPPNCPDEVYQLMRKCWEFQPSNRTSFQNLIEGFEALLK
Sequence of Phosphatidylinositol 4-phosphate 3-kinase C2 domain-containing subunit beta (O00750 whole entry, the tested form may be a part): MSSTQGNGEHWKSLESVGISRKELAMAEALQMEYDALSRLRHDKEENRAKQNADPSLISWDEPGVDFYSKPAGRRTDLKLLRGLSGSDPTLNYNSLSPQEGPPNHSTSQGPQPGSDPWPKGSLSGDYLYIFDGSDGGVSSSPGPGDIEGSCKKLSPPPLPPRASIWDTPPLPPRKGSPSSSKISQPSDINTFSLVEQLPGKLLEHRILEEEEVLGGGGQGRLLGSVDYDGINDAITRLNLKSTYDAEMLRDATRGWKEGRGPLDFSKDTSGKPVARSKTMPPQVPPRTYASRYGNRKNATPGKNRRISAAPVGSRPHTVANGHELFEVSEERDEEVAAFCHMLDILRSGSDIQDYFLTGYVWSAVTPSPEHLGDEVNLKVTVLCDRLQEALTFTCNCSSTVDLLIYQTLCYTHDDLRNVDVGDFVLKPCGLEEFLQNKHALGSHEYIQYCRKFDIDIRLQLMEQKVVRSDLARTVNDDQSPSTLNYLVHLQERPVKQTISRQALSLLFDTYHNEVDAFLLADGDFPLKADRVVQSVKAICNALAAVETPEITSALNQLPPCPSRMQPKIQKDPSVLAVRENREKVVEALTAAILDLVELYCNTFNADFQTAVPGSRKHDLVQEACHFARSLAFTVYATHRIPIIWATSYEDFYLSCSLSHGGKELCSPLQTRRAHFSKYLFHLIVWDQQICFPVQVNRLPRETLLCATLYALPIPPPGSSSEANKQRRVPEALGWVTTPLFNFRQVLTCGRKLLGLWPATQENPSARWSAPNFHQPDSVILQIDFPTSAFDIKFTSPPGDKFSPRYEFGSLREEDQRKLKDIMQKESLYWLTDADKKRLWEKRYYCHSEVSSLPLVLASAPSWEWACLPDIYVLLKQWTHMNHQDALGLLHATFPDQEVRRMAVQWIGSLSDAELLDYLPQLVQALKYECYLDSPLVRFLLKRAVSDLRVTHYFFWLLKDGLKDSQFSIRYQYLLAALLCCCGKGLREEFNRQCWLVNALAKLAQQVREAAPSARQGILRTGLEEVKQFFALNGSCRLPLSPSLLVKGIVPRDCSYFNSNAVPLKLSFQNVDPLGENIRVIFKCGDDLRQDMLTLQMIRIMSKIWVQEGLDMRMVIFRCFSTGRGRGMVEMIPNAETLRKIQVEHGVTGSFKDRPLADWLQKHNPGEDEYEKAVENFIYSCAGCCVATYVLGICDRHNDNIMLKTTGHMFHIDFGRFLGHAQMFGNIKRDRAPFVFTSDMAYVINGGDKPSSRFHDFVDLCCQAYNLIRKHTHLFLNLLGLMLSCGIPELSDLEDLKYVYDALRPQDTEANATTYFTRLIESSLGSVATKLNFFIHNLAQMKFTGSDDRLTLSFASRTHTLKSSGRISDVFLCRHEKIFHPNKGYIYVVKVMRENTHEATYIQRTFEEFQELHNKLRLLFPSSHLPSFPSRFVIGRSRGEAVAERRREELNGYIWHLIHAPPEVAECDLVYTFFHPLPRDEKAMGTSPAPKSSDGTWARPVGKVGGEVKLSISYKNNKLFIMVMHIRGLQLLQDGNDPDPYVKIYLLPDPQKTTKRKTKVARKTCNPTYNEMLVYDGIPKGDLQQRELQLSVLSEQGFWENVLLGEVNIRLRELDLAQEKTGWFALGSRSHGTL
Sequence of Dual specificity mitogen-activated protein kinase kinase 1 (Q02750 whole entry): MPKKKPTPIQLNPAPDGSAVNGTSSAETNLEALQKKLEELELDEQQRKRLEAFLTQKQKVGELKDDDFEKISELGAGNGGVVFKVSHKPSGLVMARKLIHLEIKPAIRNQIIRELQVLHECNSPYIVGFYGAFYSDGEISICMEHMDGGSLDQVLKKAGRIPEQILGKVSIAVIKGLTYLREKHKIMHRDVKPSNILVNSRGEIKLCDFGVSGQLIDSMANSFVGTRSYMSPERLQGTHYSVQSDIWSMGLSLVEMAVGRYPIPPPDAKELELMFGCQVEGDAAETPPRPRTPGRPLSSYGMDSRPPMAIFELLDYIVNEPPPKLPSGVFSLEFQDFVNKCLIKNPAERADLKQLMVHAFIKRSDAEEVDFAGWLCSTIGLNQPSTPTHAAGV
Sequence of Ribosomal protein S6 kinase alpha-5 (O75582 whole entry, looked up, the tested form may be a part): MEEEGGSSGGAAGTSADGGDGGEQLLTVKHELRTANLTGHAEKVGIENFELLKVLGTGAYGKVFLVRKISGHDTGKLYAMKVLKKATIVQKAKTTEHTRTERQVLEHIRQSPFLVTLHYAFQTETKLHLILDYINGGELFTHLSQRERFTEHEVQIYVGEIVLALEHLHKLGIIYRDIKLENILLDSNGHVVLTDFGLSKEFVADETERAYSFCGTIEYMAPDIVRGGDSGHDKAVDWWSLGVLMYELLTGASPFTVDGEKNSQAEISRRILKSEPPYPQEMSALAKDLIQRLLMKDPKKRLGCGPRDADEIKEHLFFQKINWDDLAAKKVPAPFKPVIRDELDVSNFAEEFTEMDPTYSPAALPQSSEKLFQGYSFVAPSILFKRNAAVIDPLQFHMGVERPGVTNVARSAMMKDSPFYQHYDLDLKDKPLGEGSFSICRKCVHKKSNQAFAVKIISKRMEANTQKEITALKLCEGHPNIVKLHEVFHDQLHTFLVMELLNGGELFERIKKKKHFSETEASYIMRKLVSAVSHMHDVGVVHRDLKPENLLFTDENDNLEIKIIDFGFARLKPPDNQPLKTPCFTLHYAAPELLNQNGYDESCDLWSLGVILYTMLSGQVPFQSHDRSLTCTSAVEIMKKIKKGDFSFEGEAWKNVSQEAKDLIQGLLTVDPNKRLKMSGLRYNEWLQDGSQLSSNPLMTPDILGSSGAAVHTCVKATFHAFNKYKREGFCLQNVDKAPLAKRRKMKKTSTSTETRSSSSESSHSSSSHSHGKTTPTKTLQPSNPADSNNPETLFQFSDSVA
Sequence of Serine/threonine-protein kinase MARK1 (Q9P0L2 whole entry, the tested form may be a part): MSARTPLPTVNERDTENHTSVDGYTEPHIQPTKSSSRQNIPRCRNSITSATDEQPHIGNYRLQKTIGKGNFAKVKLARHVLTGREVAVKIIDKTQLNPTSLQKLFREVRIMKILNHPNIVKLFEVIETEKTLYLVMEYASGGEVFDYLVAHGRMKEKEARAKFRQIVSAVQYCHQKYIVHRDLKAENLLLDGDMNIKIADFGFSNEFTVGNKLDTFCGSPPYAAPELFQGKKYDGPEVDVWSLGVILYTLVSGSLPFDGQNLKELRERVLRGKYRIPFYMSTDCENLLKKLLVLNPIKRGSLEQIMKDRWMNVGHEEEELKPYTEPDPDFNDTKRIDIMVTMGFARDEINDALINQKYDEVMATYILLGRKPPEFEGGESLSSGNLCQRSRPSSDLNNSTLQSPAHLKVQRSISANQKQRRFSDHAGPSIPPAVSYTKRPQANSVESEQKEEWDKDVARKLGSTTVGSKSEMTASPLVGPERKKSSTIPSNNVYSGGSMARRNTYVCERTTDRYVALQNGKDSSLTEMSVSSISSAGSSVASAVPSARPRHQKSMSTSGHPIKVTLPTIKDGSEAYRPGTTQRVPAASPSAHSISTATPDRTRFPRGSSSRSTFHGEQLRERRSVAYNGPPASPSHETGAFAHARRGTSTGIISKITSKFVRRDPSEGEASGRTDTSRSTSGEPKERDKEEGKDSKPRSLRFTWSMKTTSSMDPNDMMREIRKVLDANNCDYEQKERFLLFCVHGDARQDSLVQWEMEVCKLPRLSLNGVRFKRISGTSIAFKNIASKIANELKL
Sequence of Serine/threonine-protein kinase Nek7 (Q8TDX7 whole entry, looked up, the tested form may be a part): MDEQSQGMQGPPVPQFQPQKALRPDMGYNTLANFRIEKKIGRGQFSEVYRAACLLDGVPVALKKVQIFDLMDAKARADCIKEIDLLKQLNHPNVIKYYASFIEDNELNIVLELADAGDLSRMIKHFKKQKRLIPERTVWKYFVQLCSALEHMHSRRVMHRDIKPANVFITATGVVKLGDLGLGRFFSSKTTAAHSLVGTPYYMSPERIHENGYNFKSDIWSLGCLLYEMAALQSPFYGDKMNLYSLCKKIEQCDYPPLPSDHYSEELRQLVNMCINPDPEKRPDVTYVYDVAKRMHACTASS

As for `CCOc1cc(N2CCC(O)CC2)ccc1Nc1ncc2c(n1)N(C)c1ccccc1C(=O)N2C`, the inhibition was 5.1% in data set [1]; -5.7% in data set [3]; 5.9% in data set [4]; 46.3% in data set [8]; 14.2% in data set [9]; 4.6% in [10]. Moreover, the inhibition was 58.1% in [12], 0.7% in [13], -9.1% in data set [14] and 17.9% in data set [15]. In data set [2], this molecule came in with a Cmax of 522 nM. The Kd in [5] is 0.89 µM. Further, the inhibition at 2 µM in data set [6] turned out to be 12.7%. Besides, the IC50 in [7] and in [11] was over 50 µM in each case.

Usually inhibition stands for the relative decrease from the control value, in per cent. The term Cmax denotes the maximum level reached in the sampled fluid or tissue. Broadly, the Kd is a measure of binding affinity in units of concentration. As usually defined, the IC50 is the point on the concentration scale where inhibition reaches its midpoint. A higher IC50 goes with weaker potency.

For the origin of these results see ChEMBL document CHEMBL5661979, “Pharmacological inhibition of BMK1 suppresses tumor growth through promyelocytic leukemia protein” (Cancer Cell, 2010).
